In ChEMBL document CHEMBL5653630, “Activation of the p53-MDM4 regulatory axis defines the anti-tumour response to PRMT5 inhibition through its role in regulating cellular splicing” (Sci Rep, 2018):
Activity calls are given as the source filed them. No cut-off for these calls is given here.

Assays:
HCC1143 = assay: Antiproliferative activity against human HCC1143 cells assessed as cell growth inhibition viability incubated for 6 days by celltiter-glo assay; format: functional; details: HCC1143, 144 h, time 6 day
In short: (§1)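 Cells were seeded in 384-well plates and incubated 24 h, then treated in duplicate with a 20-point, 2-fold dilution series (top dose ≤29 μM, ≤0.15% DMSO) for 6 days. CellTiter-Glo luminescence was read on day 0 and day 6. A 4-parameter fit was used, and curves needed at least 1.5 population doublings. gIC50 is the midpoint of the growth window between DMSO and T0.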

HCC1806 = assay: Antiproliferative activity against human HCC1806 cells assessed as cell growth inhibition incubated for 6 days by celltiter-glo assay; format: functional; details: HCC1806, 144 h, time 6 day; in short: as §1
HCC70 = assay: Antiproliferative activity against human HCC70 cells assessed as cell growth inhibition incubated for 6 days by celltiter-glo assay; format: functional; details: HCC70, 144 h, time 6 day; in short: as §1
JeKo-1 = assay: Antiproliferative activity against human JeKo-1 cells assessed as cell growth inhibition incubated for 6 days by celltiter-glo assay; format: functional; details: JeKo-1, 144 h, time 6 day
In short: (§2)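 Cells seeded in 384-well plates at an optimized density and held 24 h. Day 0: treated in duplicate with a 20-point two-fold series (top dose ≤29 μM, ≤0.15% DMSO) and incubated 6 days. CellTiter-Glo luminescence read at Day 0 and Day 6. Four-parameter fit. gIC50 = midpoint of the growth window between DMSO and T0. Curves required ≥1.5 population doublings.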

JM1 = assay: Antiproliferative activity against human JM1 cells assessed as cell growth inhibition incubated for 6 days by celltiter-glo assay; format: functional; details: JM1, 144 h, time 6 day; in short: as §2
Maver1 = assay: Antiproliferative activity against human MAVER-1 cells assessed as cell growth inhibition incubated for 6 days by celltiter-glo assay; format: functional; details: Maver1, 144 h, time 6 day; in short: as §2
NU-DHL-1 = assay: Antiproliferative activity against human NU-DHL-1 cells assessed as cell growth inhibition incubated for 6 days by celltiter-glo assay; format: functional; details: NU-DHL-1, 144 h, time 6 day; in short: as §2
[1] = Antiproliferative activity against human PER-624 cells assessed as cell growth inhibition incubated for 6 days by celltiter-glo assay; format: functional; details: PER-624, 144 h, time 6 day; in short: as §2
RL = assay: Antiproliferative activity against human RL cells assessed as cell growth inhibition incubated for 6 days by celltiter-glo assay; format: functional; details: 144 h, time 6 day; in short: as §2
SK-BR-3 = assay: Antiproliferative activity against human SK-BR-3 cells assessed as cell growth inhibition incubated for 6 days by celltiter-glo assay; format: functional; details: SK-BR-3, 144 h, time 6 day; in short: as §2
WSU-NHL = assay: Antiproliferative activity against human WSU-NHL cells assessed as cell growth inhibition incubated for 6 days by celltiter-glo assay; format: functional; details: 144 h, time 6 day; in short: as §2
ZR-75-1 = assay: Antiproliferative activity against human ZR-75-1 cells assessed as cell growth inhibition incubated for 6 days by celltiter-glo assay; format: functional; details: ZR-75-1, 144 h, time 6 day; in short: as §2
Z-138 [2] = assay: Induction of cell cycle arrest in human Z138 cells assessed as increase in sub-2n cell population measured upto 1000 nM measured for 5 days by propidium iodide staining based flow cytometric analysis; format: functional; details: time 5.0 day
Z-138 [3] = assay: Induction of apoptosis in human Z138 cells assessed as dead cells incubated for 6 days by annexin-V/FITC propidium iodide staining based flow cytometry analysis; format: functional, cell-based; details: dose 200.0 nM, time 6.0 day
Z-138 [4] = assay: In vivo inhibition of PRMT5 in human Z138 cells xenografted in po dosed mouse assessed as reduction in SDMA level measured for 7 days; format: functional, organism-based; details: dose 0.2-100 mg/kg, time 7.0 day
NCI-H295R = assay: Antiproliferative activity against human NCI-H295R cells assessed as cell growth inhibition incubated for 10 days; format: functional; details: 240 h, time 10 day
C-4-II = assay: Antiproliferative activity against human C-4-II cells assessed as cell growth inhibition incubated for 10 days; format: functional; details: 240 h, time 10 day
In short: (§3)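 Cells kept in RPMI-1640 with 10% FBS, 2 mM L-alanyl-L-glutamine and 1 mM Na pyruvate (or a special medium) at 37°C, 5% CO2. Compound added 24 h after seeding, 10 concentrations in 3.16-fold dilution, 0.1% DMSO final. Medium replaced and cells re-dosed at 168 h; 240 h incubation. Nuclei fixed, dye-stained and imaged. gIC50 = growth midway between untreated and time-zero cell counts, from a 4-parameter fit.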

BV-173 = assay: Antiproliferative activity against human BV-173 cells assessed as cell growth inhibition incubated for 10 days; format: functional; details: BV-173, 240 h, time 10 day; in short: as §3
AGS = assay: Antiproliferative activity against human AGS cells assessed as cell growth inhibition incubated for 10 days; format: functional; details: 240 h, time 10 day; in short: as §3
A 172 = assay: Antiproliferative activity against human A-172 cells assessed as cell growth inhibition incubated for 10 days; format: functional; details: A 172, 240 h, time 10 day; in short: as §3
U-87 MG = assay: Antiproliferative activity against human U-87 MG cells assessed as cell growth inhibition incubated for 10 days; format: functional, U-87MG ATCC; details: 240 h, time 10 day
T98G = assay: Antiproliferative activity against human T98G cells assessed as cell growth inhibition incubated for 10 days; format: functional; details: 240 h, time 10 day
HMCB cell line = assay: Antiproliferative activity against human HMCB cell line assessed as cell growth inhibition incubated for 10 days; format: functional; details: 240 h, time 10 day
In short: (§4)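 Outsourced panel run in 384-well plates. Cells were grown in RPMI-1640/10% FBS or a special medium at 37°C, 5% CO2. Compound was added 24 h after seeding as a 10-point, 3.16-fold series in 0.1% DMSO. Medium was refreshed and cells re-dosed at 168 h, with a time-zero plate kept. At 240 h cells were fixed, nuclei stained and imaged. gIC50 is growth midway between untreated and time zero, from a 4-parameter fit.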

SK-MEL-28 = assay: Antiproliferative activity against human SK-MEL-28 cells assessed as cell growth inhibition incubated for 10 days; format: functional; details: SK-MEL-28, 240 h, time 10 day
A549 = assay: Antiproliferative activity against human A549 cells assessed as cell growth inhibition incubated for 10 days; format: functional; details: A549, 240 h, time 10 day; in short: as §3
Capan-2 = assay: Antiproliferative activity against human Capan-2 cells assessed as cell growth inhibition incubated for 10 days; format: functional; details: Capan-2, 240 h, time 10 day; in short: as §4
CFPAC-1 = assay: Antiproliferative activity against human CFPAC-1 cells assessed as cell growth inhibition incubated for 10 days; format: functional; details: CFPAC-1, 240 h, time 10 day; in short: as §3
RD = assay: Antiproliferative activity against human RD cells assessed as cell growth inhibition incubated for 10 days; format: functional; details: 240 h, time 10 day
DMS-273 = assay: Antiproliferative activity against human DMS-273 cells assessed as cell growth inhibition incubated for 10 days; format: functional; details: DMS-273, 240 h, time 10 day; in short: as §4
BHT-101 = assay: Antiproliferative activity against human BHT-101 cells assessed as cell growth inhibition incubated for 10 days; format: functional; details: BHT-101, 240 h, time 10 day; in short: as §3
[5] = biological target: Protein arginine N-methyltransferase 5 (Homo sapiens) (UniProt O14744); assay: Inhibition of PRMT5 in human Z138 cells assessed as effect on FUBP1 level by measuring fold change by LC-MS/MS analysis relative to control; format: cell-based
Chain of Protein arginine N-methyltransferase 5 (Homo sapiens) (O14744 whole entry): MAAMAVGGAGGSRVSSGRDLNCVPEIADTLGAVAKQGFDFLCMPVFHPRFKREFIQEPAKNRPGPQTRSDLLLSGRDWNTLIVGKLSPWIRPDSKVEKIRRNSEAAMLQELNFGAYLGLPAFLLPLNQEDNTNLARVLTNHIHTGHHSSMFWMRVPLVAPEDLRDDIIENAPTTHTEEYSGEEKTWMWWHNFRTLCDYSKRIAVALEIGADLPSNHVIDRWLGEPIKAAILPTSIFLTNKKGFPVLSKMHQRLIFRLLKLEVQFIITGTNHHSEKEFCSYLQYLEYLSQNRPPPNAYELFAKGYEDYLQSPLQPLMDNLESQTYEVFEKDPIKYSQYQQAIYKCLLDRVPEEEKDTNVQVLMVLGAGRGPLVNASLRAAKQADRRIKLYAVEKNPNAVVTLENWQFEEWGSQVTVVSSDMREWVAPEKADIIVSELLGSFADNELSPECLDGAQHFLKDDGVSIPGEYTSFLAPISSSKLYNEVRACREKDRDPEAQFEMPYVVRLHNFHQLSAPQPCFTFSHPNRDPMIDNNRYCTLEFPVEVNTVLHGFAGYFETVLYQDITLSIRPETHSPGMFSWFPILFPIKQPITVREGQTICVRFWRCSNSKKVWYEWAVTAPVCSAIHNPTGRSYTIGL

[6] = biological target: Protein arginine N-methyltransferase 5 (Homo sapiens) (UniProt O14744); assay: Inhibition of PRMT5 in human Z138 cells expressing full length MDM4 assessed as effect on p53 level at 1 uM incubated for 4 days by Western blot analysis; format: cell-based; details: time 4.0 day

Row | GI50 (HCC1143) [nM] | GI50 (HCC1806) [nM] | GI50 (SK-BR-3) [nM] | SMILES | GI50 (HCC70) [nM] | GI50 (JeKo-1) [µM] | GI50 (JM1) [nM] | GI50 (Maver1) [nM] | GI50 (NU-DHL-1) [nM] | GI50 [1] [nM] | GI50 (RL) [nM] | GI50 (WSU-NHL) [nM] | GI50 (ZR-75-1) [µM] | other results
1 | 246 | 98 | 73 | CC(=O)N1CCC(Nc2cc(C(=O)NC[C@H](O)CN3CCc4ccccc4C3)ncn2)CC1 [PEMRAMETOSTAT] | 130 | 5.4 | 79 | 85 | 333 | 524 | 14 | 8 | 11 | Activity (Z-138 [2]): Active; Activity (Z-138 [3]): Dose-Dependent Effect; inhibition (Z-138 [4]): Dose-Dependent Effect
2 | 509 | 261 | 131 | O=C(NC[C@H](O)CN1CCc2ccccc2C1)c1ccnc(NC2CCC2)c1 | 522 | 6.19 | 76 | 133 | 101 | 526 | 1430 | 76 | 2.62 | GI50 (NCI-H295R): 10 µM; GI50 (C-4-II): 266 nM; GI50 (BV-173): 10.6 nM; GI50 (AGS): 2030 nM; GI50 (A 172): 29.6 nM; GI50 (U-87 MG): 67.6 nM; GI50 (T98G): 27.3 nM; GI50 (HMCB cell line): 666 nM; GI50 (SK-MEL-28): 239 nM; GI50 (A549): 80.9 nM; GI50 (Capan-2): 69.7 nM; GI50 (CFPAC-1): 52.3 nM; GI50 (RD): 639 nM; GI50 (DMS-273): 298 nM; GI50 (BHT-101): 214 nM; fold change (FC) [5]: -6.6; inhibition [6]: inactive
